Ends that are not written are not given here. ABA = azidobenzoic acid, photoreactive group linked to the lysine of the peptide

The results in this text go back to article PMC2118488 (The Journal of Experimental Medicine, 2007).

One assay deals with T1 thymocytes. Kind of assay: Fetal thymic organ culture. In kind it is cell-based, mouse. Particulars: high concentrations (100 μM shown in Fig. 1 D). The procedure, abridged: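 E15 fetal thymi from T1 β2m−/− Rag−/− TCR transgenic mice were cultured 7 d without peptide or with 1 μM exogenous peptide, with 0.2 μM and 100 μM also shown for two variants. Cells were stained for CD4, CD8α and/or CD8β and read by flow cytometry.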

The subject of a further assay is S14 thymocytes. Kind of assay: Fetal thymic organ culture. It is filed as cell-based, mouse. The note with it: S14 TCR transgenic FTOC. The procedure, abridged:
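Fetal thymi (E15) from Rag−/− β2m−/− S14 TCR transgenic mice were cultured for 7 d with peptide variants. Thymocytes were stained for CD4, CD8α and/or CD8β and analysed by flow cytometry.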

In another assay the target is H-2K^d (Mus musculus, UniProt P01902). Nature of the assay: Peptide binding to H-2K^d. The note with it: unpublished data.
Chain of H-2K^d (P01887 21-119): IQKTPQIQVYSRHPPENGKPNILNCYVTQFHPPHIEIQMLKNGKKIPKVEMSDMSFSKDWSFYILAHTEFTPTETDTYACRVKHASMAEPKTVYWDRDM
Chain of H-2K^d (P01902 22-368): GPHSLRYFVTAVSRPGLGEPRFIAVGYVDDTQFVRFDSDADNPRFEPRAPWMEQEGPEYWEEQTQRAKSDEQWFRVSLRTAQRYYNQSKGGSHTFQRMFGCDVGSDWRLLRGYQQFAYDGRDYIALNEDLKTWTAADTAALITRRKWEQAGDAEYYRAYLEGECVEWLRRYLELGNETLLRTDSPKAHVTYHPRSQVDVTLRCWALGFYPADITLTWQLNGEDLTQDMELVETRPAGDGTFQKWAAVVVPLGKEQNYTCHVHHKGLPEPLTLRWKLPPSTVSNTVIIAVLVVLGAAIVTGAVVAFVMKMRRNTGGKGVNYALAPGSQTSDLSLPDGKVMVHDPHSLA

Regarding “4A: variant of SYIPSAEK(ABA)I with proline at position 4 replaced by alanine (SYIASAEK(ABA)I)”, the “Selection outcome in FTOC at high peptide concentrations” value with T1 thymocytes is reported as “could induce negative selection”.

As for “4L: variant of SYIPSAEK(ABA)I with proline at position 4 replaced by leucine (SYILSAEK(ABA)I)”, the “Selecting potential in FTOC” value with S14 thymocytes was “threshold ligand”. In the assay with H-2K^d, the “Affinity for H-2K^d relative to 4P” value is reported as “fivefold lower affinity than 4P”.

Regarding “4S: variant of SYIPSAEK(ABA)I with proline at position 4 replaced by serine (SYISSAEK(ABA)I)”, the “Selection outcome in FTOC at high peptide concentrations” value in the assay on T1 thymocytes is listed as “could induce negative selection”.
